Data set [1] concerns Trypanosoma brucei rhodesiense. In words: Antitrypanosomal activity against Trypanosoma rhodesiense CT infected in ICR/HA Swiss mouse assessed as increase in mean survival time at 0.21 mg/kg. In kind it is functional. In outline: (§1)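 Mice, five per dosage level, each dosed in mg of compound per kg body weight. ΔMST is the increase in mean survival time of treated over untreated infected controls, in days. A cure is a 30-day survival increase over controls, with at most five cures per dose. Deaths attributed to compound toxicity were scored as toxic deaths.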

In data set [2] the test system is Trypanosoma brucei rhodesiense. In words: Antitrypanosomal activity against Trypanosoma rhodesiense CT infected in ICR/HA Swiss mouse assessed as 30-day increase in survival time at 160 mg/kg relative to control. In kind it is functional, organism-based. Also noted: dose 160 mg/kg. In outline:
(§2)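 Mice infected with T. rhodesiense, dosed per mg of compound per kg body weight, five mice per dose level. A cure means survival extended 30 days beyond untreated controls, so at most five cures per dose. Non-curative effects are given as ΔMST, the gain in mean survival time in days versus controls. Toxic deaths are flagged separately.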

For data set [3], the system named is Trypanosoma brucei rhodesiense. In words: Antitrypanosomal activity against Trypanosoma rhodesiense CT infected in ICR/HA Swiss mouse assessed as 30-day increase in survival time at 80 mg/kg relative to control. Also noted: dose 80 mg/kg. In kind it is functional, organism-based. In outline: as §2
Data set [4] has as its system Trypanosoma brucei rhodesiense. The experiment in a line: Antitrypanosomal activity against Trypanosoma rhodesiense CT infected in ICR/HA Swiss mouse assessed as 30-day increase in survival time at 10 mg/kg relative to control. Also noted: dose 10 mg/kg. In kind it is functional, organism-based. A digest of the protocol: as §2
Data set [5] has as its system Trypanosoma brucei rhodesiense. In words: Antitrypanosomal activity against Trypanosoma rhodesiense CT infected in ICR/HA Swiss mouse assessed as 30-day increase in survival time at 20 mg/kg relative to control. It counts as functional, organism-based. Also on record: dose 20 mg/kg. In outline: as §2
Data set [6] concerns Trypanosoma brucei rhodesiense. The experiment in a line: Antitrypanosomal activity against Trypanosoma rhodesiense CT infected in ICR/HA Swiss mouse assessed as 30-day increase in survival time at 5 mg/kg relative to control. It counts as functional, organism-based. Also noted: dose 5 mg/kg. In outline: as §2
In data set [7] the test system is Plasmodium berghei. In words: Antimalarial activity against Plasmodium berghei infected in mouse up to 640 mg/kg, sc administered 72 hrs post infection. It counts as functional, organism-based. Also on record: dose 640 mg/kg. A digest of the protocol: (§3)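 Antimalarial screen in P. berghei-infected mice, doses in mg/kg. The read-out is the gain in mean survival time of treated animals over untreated controls. Toxicity is recorded at the dose levels tested.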

For data set [8], the system named is Trypanosoma brucei rhodesiense. The experiment in a line: Antitrypanosomal activity against Trypanosoma rhodesiense CT infected in ICR/HA Swiss mouse assessed as 30-day increase in survival time at 320 mg/kg relative to control. In kind it is functional, organism-based. Also on record: dose 320 mg/kg. In outline: as §2
Data set [9] has as its system Trypanosoma brucei rhodesiense. In words: Antitrypanosomal activity against Trypanosoma rhodesiense CT infected in ICR/HA Swiss mouse assessed as 30-day increase in survival time at 40 mg/kg relative to control. Also noted: dose 40 mg/kg. It counts as functional, organism-based. A digest of the protocol: as §2
Data set [10] relates to Trypanosoma brucei rhodesiense. The experiment in a line: Antitrypanosomal activity against Trypanosoma rhodesiense CT infected in ICR/HA Swiss mouse assessed as 30-day increase in survival time at 2.5 mg/kg relative to control. In kind it is functional, organism-based. Also noted: dose 2.5 mg/kg. In outline: as §2
Data set [11] has as its system Trypanosoma brucei rhodesiense. The experiment in a line: Antitrypanosomal activity against Trypanosoma rhodesiense CT infected in ICR/HA Swiss mouse assessed as 30-day increase in survival time at 0.83 mg/kg relative to control. In kind it is functional, organism-based. Also noted: dose 0.83 mg/kg. A digest of the protocol: as §2
Data set [12] has as its system Trypanosoma brucei rhodesiense. The experiment in a line: Antitrypanosomal activity against Trypanosoma rhodesiense CT infected in ICR/HA Swiss mouse assessed as 30-day increase in survival time at 1.25 mg/kg relative to control. Also noted: dose 1.25 mg/kg. It counts as functional, organism-based. A digest of the protocol: as §2
Data set [13] concerns Mus musculus. In words: Toxicity in ICR/HA Swiss mouse infected with Trypanosoma rhodesiense CT assessed as mortality at 640 mg/kg. In kind it is organism-based. Also on record: dose 640 mg/kg. The conditions noted are these: in vivo. A digest of the protocol: as §1
The subject of data set [14] is Mus musculus. The experiment in a line: Toxicity in ICR/HA Swiss mouse infected with Trypanosoma rhodesiense CT assessed as mortality at 40 mg/kg. It counts as organism-based. Also noted: dose 40 mg/kg. The conditions noted are these: in vivo. In outline:
as §1

The subject of data set [15] is Mus musculus. The experiment in a line: Toxicity in ICR/HA Swiss mouse infected with Trypanosoma rhodesiense CT assessed as mortality at 160 mg/kg. It counts as organism-based. Also on record: dose 160 mg/kg. As to conditions: in vivo. A digest of the protocol:
as §1

The subject of data set [16] is Trypanosoma brucei rhodesiense. In words: Antitrypanosomal activity against Trypanosoma rhodesiense CT infected in ICR/HA Swiss mouse assessed as 30-day increase in survival time at 640 mg/kg relative to control. It counts as functional, organism-based. Also on record: dose 640 mg/kg. A digest of the protocol:
as §2

The test system of data set [17] is Mus musculus. In words: Toxicity in ICR/HA Swiss mouse infected with Trypanosoma rhodesiense CT assessed as mortality at 320 mg/kg. As to conditions: in vivo. In kind it is organism-based. Also on record: dose 320 mg/kg. A digest of the protocol: as §1
The subject of data set [18] is Trypanosoma brucei rhodesiense. In words: Antitrypanosomal activity against Trypanosoma rhodesiense CT infected in ICR/HA Swiss mouse assessed as increase in mean survival time at 1.25 mg/kg. In kind it is functional. In outline: as §1
The test system of data set [19] is Mus musculus. In words: Toxicity in mouse infected with Plasmodium berghei at 640 mg/kg, sc administered 72 hrs post infection. The conditions noted are these: in vivo. In kind it is organism-based. Also noted: dose 640 mg/kg, route subcutaneous. In outline: as §3
The test system of data set [20] is Plasmodium berghei. In words: Antimalarial activity against Plasmodium berghei infected in mouse assessed as increase in mean survival time at 320 mg/kg, sc administered 72 hrs post infection. As to conditions: route subcutaneous. It counts as functional.
Data set [21] concerns Trypanosoma brucei rhodesiense. In words: Antitrypanosomal activity against Trypanosoma rhodesiense CT infected in ICR/HA Swiss mouse assessed as increase in mean survival time at 2.5 mg/kg. In kind it is functional. In outline:
as §1

Data set [22] relates to Trypanosoma brucei rhodesiense. In words: Antitrypanosomal activity against Trypanosoma rhodesiense CT infected in ICR/HA Swiss mouse assessed as increase in mean survival time at 5 mg/kg. In kind it is functional. A digest of the protocol: as §1
For data set [23], the system named is Plasmodium berghei. The experiment in a line: Antimalarial activity against Plasmodium berghei infected in mouse assessed as increase in mean survival time at 640 mg/kg, sc administered 72 hrs post infection. In kind it is functional. As to conditions: route subcutaneous.

The structures appear in SMILES notation. Active and inactive are the calls of the source. The rule behind the calls is not given here.

For 18 molecules, Survival and Activity results are on record in ChEMBL document CHEMBL3244185, “Synthesis and antiprotozoal activity of 2,5-bis(4-guanylphenyl)furans” (J Med Chem, 1977).

Regarding `Cc1c(-c2ccc([C+](N)N)cc2)oc(-c2ccc([C+](N)N)cc2)c1Cl.[Cl-].[Cl-]`, in data set [1], the Survival was 2.1 days. Moreover, the result in data set [2], in data set [3], in data set [4], in data set [5], in [6] and in [8] was Active. Further, in data set [9], the outcome was Active. Also, in the data set with Plasmodium berghei [7], the outcome was inactive.

With `Cc1cc(-c2ccc([C+](N)N)cc2)oc1-c1ccc([C+](N)N)cc1`, the outcome in [10], in data set [2], in [3], in data set [11], in data set [4] and in data set [5] was Active. Further, the outcome in data set [6], in data set [12], in data set [8] and in [9] was Active. In the data set with Plasmodium berghei [7], the result was inactive.

For `CN1CCCN(C)[C+]1c1ccc(-c2ccc(-c3ccc([C+]4N(C)CCCN4C)cc3)o2)cc1.[Cl-].[Cl-]`, the Activity result in the data set with Mus musculus [13], with Mus musculus [14] and with Mus musculus [15] was “Toxic” each time. Moreover, in the data set on Plasmodium berghei [7], the result was inactive.

As for `N=C(N)c1ccc(/C=C/c2ccc(C(=N)N)cc2O)cc1`, the result in data set [10], in data set [2], in data set [16], in data set [3], in data set [4] and in [5] was Active. Moreover, the result in data set [6], in [8] and in [9] was Active.

`CN1CCN(C)[C+]1c1ccc(-c2ccc(-c3ccc([C+]4N(C)CCN4C)cc3)o2)cc1.[Cl-].[Cl-]`: the Activity result in the data set on Mus musculus [13], in the data set with Mus musculus [14] and in the data set with Mus musculus [15] was “Toxic” each time. For the same molecule, the result with Plasmodium berghei [7] was inactive.

On to `Cc1c(-c2ccc([C+]3NCCCN3)cc2)oc(-c2ccc([C+]3NCCCN3)cc2)c1C.[Cl-].[Cl-]`, for which the result in data set [3], in [4], in data set [5] and in [9] was Active. Also, the Activity result with Mus musculus [13] and in the data set on Mus musculus [17] was “Toxic” each time. For the same molecule, the Survival in [18] was 3.2 days. Moreover, the result with Plasmodium berghei [7] was inactive.

`N[C+](N)c1ccc(-c2ccc(-c3ccc([C+](N)N)cc3)o2)cc1`: the outcome in data set [2], in [16], in [3], in [4], in data set [5] and in data set [6] was Active. Further, the result in [8] and in [9] was Active. For the same molecule, in the data set with Plasmodium berghei [7], the outcome was inactive.

For `Cc1c(-c2ccc([C+]3NCC(C)N3)cc2)oc(-c2ccc([C+]3NCC(C)N3)cc2)c1C` (stereo not given), in the data set on Plasmodium berghei [7], the result was inactive.

Consider `Cl.Cl.c1cc(-c2ccc(-c3ccc(C4=NCCCN4)cc3)o2)ccc1C1=NCCCN1`, for which the result in data set [2], in [3], in data set [5] and in [9] was Active. The Activity result with Mus musculus [19] is on record as “Toxic”. The Survival in the data set on Plasmodium berghei [20] was 12 days.

With `Cc1c(-c2ccc([C+]3NCCN3)cc2)oc(-c2ccc([C+]3NCCN3)cc2)c1C.[Cl-].[Cl-]`, the outcome in data set [2], in [16], in [3], in data set [5], in data set [8] and in data set [9] was Active. Besides, the Survival is 1.8 days in data set [18] and 18 days in data set [21]. The outcome with Plasmodium berghei [7] was inactive.

Take `N=C(N)c1ccc(/C=C/c2ccc(C(=N)N)cc2)cc1`: the result in [10], in data set [2], in data set [16], in data set [3], in [4] and in data set [5] was Active. In addition, the result in data set [6], in [8] and in data set [9] was Active.

Turning to `CC1CN[C+](c2ccc(-c3ccc(-c4ccc([C+]5NCC(C)N5)cc4)o3)cc2)N1.[Cl-].[Cl-]` (stereo not given), the result in data set [2], in data set [16], in data set [3] and in data set [8] was Active. The Survival in [22] came out at 3.2 days; in [21], 0.6 days. Besides, the outcome with Plasmodium berghei [7] was inactive.

In the case of `NNC(=O)c1ccc(-c2ccc(-c3ccc(C(=O)NN)cc3)o2)cc1`, in the data set with Plasmodium berghei [7], the outcome was inactive.

Turning to `[Cl-].[Cl-].c1cc([C+]2NCCN2)ccc1-c1ccc(-c2ccc([C+]3NCCN3)cc2)o1`, the result in data set [2], in data set [3], in [8] and in [9] was Active. Also, the Survival with Plasmodium berghei [23] was found to be 5 days.

Regarding `Cc1c(-c2ccc([C+](N)N)cc2)oc(-c2ccc([C+](N)N)cc2)c1C`, the result in [2], in [3], in [4], in data set [5], in data set [6] and in [8] was Active. Further, in data set [9], the outcome was Active. For the same molecule, in the data set on Plasmodium berghei [7], the outcome was inactive.

For the molecule `N[C+](N)c1ccc(-c2cc(Cl)c(-c3ccc([C+](N)N)cc3)o2)cc1`, the result in data set [10], in data set [4], in data set [5], in data set [6] and in [12] was Active. Further, in the data set with Plasmodium berghei [7], the outcome was inactive.

For the molecule `CCN(CC)CCCN[C+](N)c1ccc(-c2ccc(-c3ccc([C+](N)NCCCN(CC)CC)cc3)o2)cc1`, the result with Plasmodium berghei [7] was inactive.

Take `N=C(N)c1ccc(OCCCCCOc2ccc(C(=N)N)cc2)cc1`: the result in data set [2], in data set [16], in data set [3], in [4], in [5] and in data set [6] was Active. The result in [8] and in data set [9] was Active.
